Assay outcomes: PubChem, several laboratories
An excerpt weighted towards active compounds, which were near 3.1% of everything screened.
ATG4B inhibitor: blocks human ATG4B protease cleavage of LC3 substrate; Q9Y4P1; ATG4B cleavage of LC3-PLA2, NBD-HPC fluorescence, 1 h; inhibition, % at 8.33 µM; 0.51% of 340,000 active; AID 504462; in the data active = inhibition above about 40%
rCAG RNA binder: binds r(CAG) RNA repeats; r(CAG) RNA repeat, TO-PRO-1 dye displacement fluorescence; inhibition, % at 3 µM; 1.3% of 370,000 active; AID 651821;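 active = inhibition above the plate cutoff, the mean of all test compounds on that plate plus 3 SD, cut at about 35% in these data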;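 note: 0% = DMSO alone and 100% = 100 µM mitoxantrone as full dye displacement; higher means more dye released from RNA so lower well fluorescence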
UHRF1 binding: UHRF1 methyl-DNA binding inhibition; AID 687016; 0.75% of 370,000 active; Q96T88; UHRF1 binding to methylated oligo, TR-FRET; inhibition, % at 4.4 µM; in the data active = inhibition above about 21%;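 note: UHRF1 SRA domain binding a hemimethylated CpG hairpin DNA probe; 0% = median of test compound wells and 100% = reference inhibitor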
CSN inh: blocks human CSN-mediated cullin deneddylation; Q92905; Purified CSN, SCF-Nedd8-OG deneddylation, fluorescence polarization; inhibition, % at 12.5 µM; 0.38% of 360,000 active;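 active = pattern-corrected inhibition above about 35%, with an unprinted fluorescence ratio check between 0.5 and 1.5, limit read from the data, passing the limit was not always enough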;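 note: 0% = enzyme with substrate and 100% = substrate without enzyme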
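Detection – fluorescence polarization · System – HEK293T-derived human Csn5 enzyme · Controls – substrate-only high control, full reaction low control · Timing – 90 min, room temperature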
MBD2 DNA inh: inhibitors of human MBD2 binding to methylated oligonucleotide; Q9UBB5; TR-FRET; 0.31% of 370,000 active; inhibition, % at 4.4 µM; AID 686964; in the data active = inhibition above about 13%
Target sequence (Q9UBB5 whole entry, looked up): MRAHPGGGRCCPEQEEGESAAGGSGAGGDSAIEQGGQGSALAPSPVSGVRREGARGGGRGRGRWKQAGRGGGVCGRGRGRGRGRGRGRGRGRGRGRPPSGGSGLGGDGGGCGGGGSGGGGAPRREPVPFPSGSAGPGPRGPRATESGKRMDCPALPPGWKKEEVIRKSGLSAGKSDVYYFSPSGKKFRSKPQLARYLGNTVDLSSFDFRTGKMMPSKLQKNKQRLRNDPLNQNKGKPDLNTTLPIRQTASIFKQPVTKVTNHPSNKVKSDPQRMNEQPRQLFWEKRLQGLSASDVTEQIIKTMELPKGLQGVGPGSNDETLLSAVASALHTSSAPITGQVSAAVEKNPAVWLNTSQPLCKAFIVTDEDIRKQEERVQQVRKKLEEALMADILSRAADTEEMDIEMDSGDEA
LEDGF integ inh: blocks HIV-1 LEDGF/p75-dependent DNA integration; TR-FRET IN-LEDGF/p75 DNA integration, Eu/Cy5; 0.64% of 370,000 active; AID 743269; inhibition, % at 3.7 µM;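 active = inhibition above the screen-wide mean plus 3 SD, cut at about 13% in these data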;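 note: signal is the Cy5 over europium emission ratio at 671 and 618 nm; 0% = plate median of compound wells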
IN multimer up: HIV-1 integrase multimerization activation, counter-screen; shares compounds with LEDGF integ inh; TR-FRET HIV-1 integrase multimerization, biochemical; activation, % at 7.7 µM; 17% of 2,000 active; in the data active = activation above about 8.9%
TR-FRET interf: optically interferes with TR-FRET readout in LEDGF counter-screen. 2,000 tested, under 10 active. TR-FRET optical interference counterscreen, HIV-1 IN multimerization. inhibition, % at 7.7 µM. shares compounds with LEDGF integ inh;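 active = inhibition above the mean over all tested compounds plus 3 SD, which no compound reached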;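 note: 0% = integrase with antibodies and DMSO and 100% = antibodies without integrase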
IN-LEDGF confirm: LEDGF/p75-dependent HIV-1 integration inhibition, confirmation. 36% of 2,000 active. TR-FRET LEDGF/p75-dependent HIV-1 integration, biochemical. shares compounds with LEDGF integ inh. inhibition, % at 3.7 µM. AID 1053136; in the data active = inhibition above about 14%
Numbers without * were called inactive; nt = no result given; ! = a repeat was not active.

SMILES	ATG4B inhibitor	rCAG RNA binder	UHRF1 binding	CSN inh	MBD2 DNA inh	LEDGF integ inh	IN multimer up	TR-FRET interf	IN-LEDGF confirm
O=C(O)CC(CCc1ccccc1)OC1OC(CO)C(O)C(O)C1O (stereo unspecified)	-3.8	34.2	14.6	17.4	11.9	85.5*	87.5*	-440.5	92.4*
Nc1ccc(N2CCCCC2)c2nonc12	-7.0	2.4	12.2	-8.8	12.7	56.2*	1.4	-5.0	66.9*
CN1CCC/C1=C/C=C1\SC(=S)NC1=O	-30.2	-62.9	-16.1	7.8	-12.0	17.6*	17.0*	-60.9	-2.3
CCOC(=O)N1CCN(S(=O)(=O)c2ccc(C(=O)NNc3nc4cc(C)cc(C)c4s3)cc2)CC1	2.8	nt	nt	0.9	nt	nt	nt	nt	nt
CN(C)S(=O)(=O)N1CCN(C(=O)N(c2ccccc2)c2ccccc2)CC1	-2.8	-4.5	2.6	-2.5	3.0	70.7*	-0.2	1.0	-0.5
COc1ccc(-c2cc(=O)[nH][nH]2)cc1	-1.1	4.5	-5.8	-0.6	0.3	14.6*	2.6	-9.4	3.0
O=C(CCNS(=O)(=O)c1ccccc1)NNC(=O)C1COc2ccccc2O1 (stereo unspecified)	-2.5	0.3	-3.8	3.5	2.3	14.4*	0.3	-1.7	2.9
COc1ccc(C(CNCC(O)COc2c(C)ccc(C)c2C)N(C)C)cc1 (stereo unspecified)	11.4	-5.0	-3.2	3.6	-6.2	13.6*	-0.4	2.2	3.4
CCCCCC/C(C)=C1/SC(=S)NC1=O	14.2	28.3	17.3	23.1	2.8	-0.5	nt	nt	nt
COc1ccc(/C=C(/C#N)C(=O)Nc2ccccc2C)cc1C(=O)O	2.1	6.3	6.6	-4.5	6.4	2.9	nt	nt	nt
CCn1c(NC(=O)/C=C/c2ccc(F)cc2)nc2ccccc21	-9.5	-0.9	-2.5	-1.8	4.3	15.7*	0.3	-1.6	10.8
O=C1CC(NS(=O)(=O)c2ccc3ccccc3c2)CN1c1ccccc1 (stereo unspecified)	-10.2	1.2	-0.7	-2.0	-3.6	55.6*	4.2	-21.0	4.5
O=C(CNC(c1ccccc1)c1ccccc1)Nc1c(F)cccc1F	-8.2	-3.1	7.0	-5.9	-4.5	1.1	nt	nt	nt
COc1c(-c2ccc(O)cc2)oc2cc(O)cc(O)c2c1=O	-32.7	12.8	28.3*	13.0	10.7	15.4*	8.6	-43.3	44.8*
COc1cc(C2C3=C(COC3=O)Oc3cc4c(cc32)OCO4)cc(OC)c1O (stereo unspecified)	0.1	-0.8	1.5	-0.8	-1.4	23.1*	-0.3	1.8	-3.4
O=C(CN1C(=O)CCSc2ccccc21)Nc1ccc(Cl)cc1	nt	2.4	-2.7	nt	2.6	-2.1	nt	nt	nt
C=CCN(CC#CC1=CCCCC1)Cc1ccc(OC)cc1OC	nt	-2.5	-1.1	nt	-1.2	2.7	nt	nt	nt
O=C(COc1ccccc1)NCC1CCCO1 (stereo unspecified)	4.1	-3.6	0.2	3.4	2.2	2.1	nt	nt	nt
C[c-]1[c-](C)[c-](C)[c-](C)[c-]1C.[Fe].c1cc2nccc(N3CCCC3)[c-]2c1 (stereo unspecified)	11.0	8.5	13.9	-19.6	5.4	19.5*!	-0.2	1.3	49.1*
CC1(C(=O)NS(=O)(=O)C2CC2)CCN(C(=O)COc2ccc(Cl)cc2Cl)C1 (stereo unspecified)	nt	2.9	2.5	-1.3	1.5	13.7*	-2.1	10.5	0.8
Cc1ccc(C(=O)Cn2nnc(-c3ccccc3-n3cnnn3)n2)cc1	13.1	2.6	5.8	5.1	0.7	-1.4	nt	nt	nt
Cc1ccccc1-n1c(=O)cc(N2CCN(Cc3ccccc3)CC2)[nH]c1=O	-9.0	1.1	-1.4	-1.4	-8.7	17.9*	0.1	-0.4	1.5
